Experimental data reported in ChEMBL document CHEMBL4190170, “Improved Antiviral Activity of a Polyamide Against High-Risk Human Papillomavirus Via N-Terminal Guanidinium Substitution” (Medchemcomm, 2016).
Calls of active or inactive are those of the source. The rule behind the calls is not given here.

Tests used:
[1] = Binding affinity to HPV 18 ACATA TTTTGAACAA TTGGC LCR DNA (7559 to 7568 nucleotides) after 4 hrs by DNase I footprinting assay; design: species or system human papillomavirus 18
In short: (§1)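 Kd values derived from DNase I footprinting of HPV18 LCR DNA, each run at least in triplicate. Sites are read as the polyamide binding block flanked by 5 nt on each side.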

[2] = test system: human papillomavirus 18; assay: Binding affinity to HPV 18 CCT GGT ATTAG TCATT TTCCTG TCCAGGT LCR DNA (7619 to 7626 nucleotide) at 5 nM after 4 hrs by DNase I footprinting assay; in short: as §1
[3] = test system: human papillomavirus 18; assay: Binding affinity to HPV 18 5'-TAGTCATTTT-3' LCR DNA (7609 to 7618 nucleotides) after 4 hrs by DNase I footprinting assay; in short: as §1
[4] = test system: Human papillomavirus; assay: Antiviral activity against HPV 16 infected in mouse 3T3 cells assessed as decrease in viral DNA after 48 hrs by qRT-PCR analysis; format: functional, organism-based, Human papillomavirus 16; details: NIH3T3, 48 h
In short: (§2)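 Assays run side by side over a range of polyamide concentrations for two days. Pseudo IC50 and IC90 are the polyamide concentrations that give a 50% or 90% drop in viral DNA.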

[5] = test system: Human papillomavirus; assay: Antiviral activity against HPV 31 infected in mouse 3T3 cells assessed as decrease in viral DNA after 48 hrs by qRT-PCR analysis; format: functional, organism-based, Human papillomavirus type 31; details: NIH3T3, 48 h; in short: as §2
[6] = (§3) Binding affinity to HPV 18 CCTGG TATTAGTCAT TTTCC LCR DNA (7606 to 7615 nucleotides) after 4 hrs by DNase I footprinting assay; design: species or system human papillomavirus 18; in short: as §1
[7] = test system: human papillomavirus 18; assay: as §3; in short: as §1
[8] = test system: Human papillomavirus; assay: Antiviral activity against HPV 18 infected in mouse 3T3 cells assessed as decrease in viral DNA after 48 hrs by qRT-PCR analysis; format: functional, organism-based, human papillomavirus 18; details: NIH3T3, 48 h; in short: as §2
[9] = Binding affinity to HPV 18 CTTTGGCGCATATAA GGCGC LCR DNA (7585 to 7594 nucleotides) after 4 hrs by DNase I footprinting assay; design: species or system human papillomavirus 18; in short: as §1
[10] = test system: human papillomavirus 18; assay: Binding affinity to HPV 18 CCT GG TATTAGTCATTTTCCTG TCCA G GT LCR DNA (7606 to 7615 nucleotide) at 50 nM after 4 hrs by DNase I footprinting assay; in short: as §1
[11] = test system: human papillomavirus 18; assay: Binding affinity to (7619 nucleotide) of HPV 18 CCT GGT ATTAG TCATT TTCCTG TCCAGGT LCR DNA at 5 nM after 4 hrs by DNase I footprinting assay; in short: as §1

| Compound | Kd [1] [nM] | Activity [2] | Activity [3] | IC50 [4] [nM] | IC90 [4] [nM] | IC50 [5] [nM] | IC90 [5] [nM] | Kd [6] [nM] | Activity [7] | IC50 [8] [nM] | IC90 [8] [nM] | Kd [9] [nM] | Activity [10] | Activity [11] |
| --- | --- | --- | --- | --- | --- | --- | --- | --- | --- | --- | --- | --- | --- | --- |
| CN(CCCN)CCCNC(=O)CCNC(=O)c1cc(NC(=O)c2cc(NC(=O)c3cc(NC(=O)c4cc(NC(=O)CCNC(=O)c5cc(NC(=O)c6cc(NC(=O)CCCNC(=O)c7cc(NC(=O)c8cc(NC(=O)c9cc(NC(=O)CCNC(=O)c%10cc(NC(=O)c%11cc(NC(=O)c%12nc(N=C(N)N)cn%12C)cn%11C)cn%10C)cn9C)cn8C)cn7C)cn6C)cn5C)cn4C)cn3C)cn2C)cn1C | 1 | Active | Active | 100 | 380 | 140 | 800 | 1 | Active | 200 | 900 | 2.2 |  |  |
| CN(CCCN)CCCNC(=O)CCNC(=O)c1cc(NC(=O)c2cc(NC(=O)c3cc(NC(=O)c4cc(NC(=O)CCNC(=O)c5cc(NC(=O)c6cc(NC(=O)CCCNC(=O)c7cc(NC(=O)c8cc(NC(=O)c9cc(NC(=O)CCNC(=O)c%10cc(NC(=O)c%11cc(NC(=O)c%12nc(N=C(N(C)C)N(C)C)cn%12C)cn%11C)cn%10C)cn9C)cn8C)cn7C)cn6C)cn5C)cn4C)cn3C)cn2C)cn1C | 1.1 |  |  | 300 | > 10000 | 130 | 900 | 1.2 | Active | 200 | > 10000 | 3.2 | Active | inactive |
| CN(CCCN)CCCNC(=O)CCNC(=O)c1cc(NC(=O)c2cc(NC(=O)c3cc(NC(=O)CCNC(=O)c4cc(NC(=O)c5cc(NC(=O)c6cc(NC(=O)CCNC(=O)c7cc(NC(=O)c8cc(NC(=O)CCNC(=O)c9cc(NC(=O)c%10cc(NC(=O)CCCNC(=O)c%11cc(NC(=O)c%12cc(NC(=O)c%13cc(NC(=O)CCNC(=O)c%14cc(NC(=O)c%15cc(NC(=O)c%16nccn%16C)cn%15C)cn%14C)cn%13C)cn%12C)cn%11C)cn%10C)cn9C)cn8C)cn7C)n(C)c6)n(C)c5)n(C)c4)n(C)c3)n(C)c2)n(C)c1 |  |  |  | 36 | 350 | 30 | 510 |  |  | 56 | 1500 |  |  |  |
| CN(CCCN)CCCNC(=O)CCNC(=O)c1cc(NC(=O)c2cc(NC(=O)c3cc(NC(=O)c4cc(NC(=O)CCNC(=O)c5cc(NC(=O)c6cc(NC(=O)CCCNC(=O)c7cc(NC(=O)c8cc(NC(=O)c9cc(NC(=O)CCNC(=O)c%10cc(NC(=O)c%11cc(NC(=O)c%12nccn%12C)cn%11C)cn%10C)cn9C)cn8C)cn7C)cn6C)cn5C)cn4C)cn3C)cn2C)cn1C | 0.9 |  | Active | 100 | 1100 | 100 | 1000 | 0.9 | Active | 700 | > 10000 | 2.7 |  |  |
